{"source": "ChEMBL document CHEMBL4414566", "about": "“Cytotoxicity and Anti-inflammatory Properties of Apigenin-Derived Isolaxifolin” (J Nat Prod, 2019)", "key": {"RAW264.7 [1]": {"system": "RAW264.7", "assay": "Antiinflammatory activity in mouse RAW264.7 cells assessed as inhibition LPS-induced NO production at 254.8 uM measured after 24 hrs by griess reagent based assay", "format": "functional, cell-based", "method_in_brief": "(§1)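 Murine RAW 264.7 macrophages, 1 × 10^5/well, 4 h settling, then LPS (1.0 μg/mL) for 24 h. Medium was swapped for test solutions (0.8–3.1 μM or 2.3–9.2 μM), or DXM 254.8 μM as positive control, for another 24 h. Secreted NO was measured by Griess assay; TNF-α and IL-6 by ELISA. Run in triplicate, mean ± SD.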"}, "MDA-MB-231 [2]": {"system": "MDA-MB-231", "assay": "Antiproliferative activity against human MDA-MB-231 cells assessed as viable cells at 40 uM incubated for 48 hrs by trypan blue dye exclusion test relative to control", "format": "functional", "settings": "MDA-MB-231, 48 h, read-out: Activity"}, "RAW264.7 [3]": {"system": "RAW264.7", "assay": "Antiinflammatory activity in mouse RAW264.7 cells assessed as reduction in LPS-induced IL6 production preincubated with LPS for 24 hrs followed by compound addition and measured after 24 hrs by ELISA", "format": "functional, cell-based", "method_in_brief": "as §1"}, "RAW264.7 [4]": {"system": "RAW264.7", "assay": "Antiinflammatory activity in mouse RAW264.7 cells assessed as reduction in LPS-induced TNFalpha production preincubated with LPS for 24 hrs followed by compound addition and measured after 24 hrs by ELISA", "format": "functional, cell-based", "method_in_brief": "as §1"}, "RAW264.7 [5]": {"system": "RAW264.7", "assay": "Antiinflammatory activity in mouse RAW264.7 cells assessed as inhibition of LPS-induced NO production measured after 24 hrs by griess reagent based assay", "format": "functional, cell-based", "method_in_brief": "as §1"}, "[6]": {"assay": "Cytotoxicity against mouse RAW264.7 cells assessed as reduction in cell viability incubated for 24 hrs by MTT assay", "format": "cell-based", "settings": "read-out: MNCC", "method_in_brief": "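MTT viability assay: RAW 264.7 cells seeded at 2.5 × 10^4 cells/well, cultured 12 h, then given five concentrations from serial dilution (up to 6.2 or 9.2 μM; final DMSO <1%) for 24 h. Viability was calculated relative to untreated blank control; n = 3, mean ± SD.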"}, "MDA-MB-231 [7]": {"system": "MDA-MB-231", "assay": "Induction of mitochondrial membrane potential loss in human MDA-MB-231 cells incubated for 48 hrs by JC1 staining based flow cytometric analysis", "format": "functional, cell-based", "method_in_brief": "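MDA-MB-231 cells in DMEM/10% FBS exposed 48 h to 0, 8.6, 12.4 or 17.3 μM. Harvested cells stained with JC-1 for 15 min in the dark, then analysed by flow cytometry. Excitation 488 nm; green emission read at 525 nm, red at 590 nm. Output given as percent green-to-red fluorescence intensity ratio. Triplicate, mean ± SD.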"}, "MDA-MB-231 [8]": {"system": "MDA-MB-231", "assay": "Induction of apoptosis in human MDA-MB-231 cells assessed as increase in nuclear chromatin condensation incubated for 48 hrs by Hoechst 33258 staining based fluorescence microscopic method", "format": "functional, cell-based", "method_in_brief": "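MDA-MB-231 cells were grown 24 h and treated with 8.6, 12.4 or 17.3 μM for 48 h. They were then fixed 10 min, washed three times in PBS and stained 5 min with Hoechst 33258. Nuclear condensation was imaged by fluorescence microscopy (excitation 350 nm, emission 460 nm).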"}, "L02": {"system": "L02", "assay": "Cytotoxicity against human LO2 cells assessed as reduction in cell viability at 23.1 to 185 uM incubated for 48 hrs by methylene blue assay", "format": "cell-based", "settings": "l02, 48 h", "method_in_brief": "(§2)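 MDA-MB-231, MCF-7, HepG2 and LNCaP cells were grown in DMEM; HCT-116 and LO-2 in RPMI-1640; all with 10% FBS at 37 °C, 5% CO2. Cells seeded at 1.5 × 10^5 cells/mL and incubated overnight (~12 h), then exposed to 6.2–30.9 μM or 23.1–185.0 μM (final DMSO <0.1%) for 48 h. Read by methylene blue staining; viability = Abs treated/Abs untreated × 100%, triplicate.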"}, "MCF7 [9]": {"system": "MCF7", "assay": "Antiproliferative activity against human MCF7 cells assessed as cell viability at 188.7 uM incubated for 48 hrs by methylene blue assay relative to control", "format": "functional", "settings": "MCF7, 48 h, read-out: Activity"}, "RAW264.7 [10]": {"system": "RAW264.7", "assay": "Antiinflammatory activity against LPS-activated mouse RAW264.7 cells assessed as reduction in TNFalpha mRNA expression preincubated with LPS for 24 hrs followed by compound addition and measured after 24 hrs by qRT-PCR analysis", "format": "functional, cell-based", "method_in_brief": "(§3)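 RAW 264.7 cells (DMEM, 10% FBS, 37 °C, 5% CO2) seeded at 1 × 10^5/well and held 4 h. LPS 1.0 μg/mL was added for 24 h, then medium was replaced with test agent (0.8, 1.6, 3.1 μM or 2.3, 4.6, 9.2 μM) for 24 h. TNF-α and IL-6 transcripts were quantified by real-time qPCR against GAPDH. Triplicates, mean ± SD.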"}, "RAW264.7 [11]": {"system": "RAW264.7", "assay": "Antiinflammatory activity against LPS-activated mouse RAW264.7 cells assessed as reduction in IL6 mRNA expression preincubated with LPS for 24 hrs followed by compound addition and measured after 24 hrs by qRT-PCR analysis", "format": "functional, cell-based", "method_in_brief": "as §3"}, "MDA-MB-231 [12]": {"system": "MDA-MB-231", "assay": "Antiproliferative activity against human MDA-MB-231 cells assessed as reduction in cell viability at 46.3 uM incubated for 48 hrs by methylene blue assay", "format": "functional", "method_in_brief": "as §2"}, "MCF7 [13]": {"system": "MCF7", "assay": "Antiproliferative activity against human MCF7 cells assessed as reduction in cell viability at 46.3 uM incubated for 48 hrs by methylene blue assay relative to control", "format": "functional", "method_in_brief": "as §2"}, "HepG2": {"system": "HepG2", "assay": "Antiproliferative activity against human HepG2 cells reduction in cell viability at 46.3 uM incubated for 48 hrs by methylene blue assay relative to control", "format": "functional", "method_in_brief": "as §2"}, "LNCaP": {"system": "LNCaP", "assay": "Antiproliferative activity against human LNCAP cells assessed as reduction in cell viability at 46.3 uM incubated for 48 hrs by methylene blue assay relative to control", "format": "functional", "method_in_brief": "as §2"}, "HCT-116": {"system": "HCT-116", "assay": "Antiproliferative activity against human HCT116 cells assessed as reduction in cell viability at 46.3 uM incubated for 48 hrs by methylene blue assay relative to control", "format": "functional", "method_in_brief": "as §2"}, "MDA-MB-231 [14]": {"system": "MDA-MB-231", "assay": "Induction of cell cycle arrest in human MDA-MB-231 cells assessed as increase in accumulation of cells at G0/G1 phase incubated for 48 hrs by PI/RNase staining based flow cytometric analysis", "format": "functional", "method_in_brief": "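Cells grown 24 h in DMEM/10% FBS at 37 °C, 5% CO2, then exposed 48 h to 8.6, 12.4 or 17.3 μM. Pelleted, fixed in 75% ethanol at −20 °C overnight, stained with PI-containing RNase 15 min in the dark at ambient temperature. About 10 000 cells per well analysed by flow cytometry. Triplicate, mean ± SD.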"}, "RAW264.7 [15]": {"system": "RAW264.7", "assay": "Inhibition of nitric oxide production in mouse RAW264.7 cells measured after 24 hrs by griess reagent based assay", "format": "functional, cell-based"}}, "note": "Activity calls are given as the source filed them. No cut-off for these calls is given here.", "data": [{"smiles": "C[C@@H]1C[C@H]2[C@@H]3CCC4=CC(=O)C=C[C@]4(C)[C@@]3(F)[C@@H](O)C[C@]2(C)[C@@]1(O)C(=O)CO", "values": [{"measurement": "inhibition", "setting": "RAW264.7 [1]", "value": "Active"}]}, {"smiles": "O=c1cc(-c2ccc(O)cc2)oc2cc(O)cc(O)c12", "note": "[APIGENIN]", "values": [{"measurement": "viability at 40 µM", "setting": "MDA-MB-231 [2]", "value": 45, "unit": "%"}, {"measurement": "Activity", "setting": "RAW264.7 [3]", "value": "Dose-dependent effect"}, {"measurement": "Activity", "setting": "RAW264.7 [4]", "value": "Dose-dependent effect"}, {"measurement": "inhibition", "setting": "RAW264.7 [5]", "value": "Dose-dependent effect"}, {"measurement": "MNTC at 24 h", "setting": "[6]", "value": 9.2, "unit": "µM"}, {"measurement": "Activity", "setting": "MDA-MB-231 [7]", "value": "Active"}, {"measurement": "Activity", "setting": "MDA-MB-231 [8]", "value": "Dose-dependent effect"}, {"measurement": "Activity", "setting": "L02", "value": "Non-Toxic"}, {"measurement": "viability at 188.7 µM", "setting": "MCF7 [9]", "value": 20, "unit": "%"}, {"measurement": "Activity", "setting": "RAW264.7 [10]", "value": "Dose-dependent effect"}, {"measurement": "Activity", "setting": "RAW264.7 [11]", "value": "Dose-dependent effect"}, {"measurement": "Activity", "setting": "MDA-MB-231 [12]", "value": "<=50%"}, {"measurement": "Activity", "setting": "MCF7 [13]", "value": "<=50%"}, {"measurement": "Activity", "setting": "HepG2", "value": "<=50%"}, {"measurement": "Activity", "setting": "LNCaP", "value": "<=50%"}, {"measurement": "Activity", "setting": "HCT-116", "value": "<=50%"}, {"measurement": "Activity", "setting": "MDA-MB-231 [14]", "value": "Active"}, {"measurement": "inhibition", "setting": "RAW264.7 [15]", "value": "Dose-dependent effect"}]}]}
